Source: ChEMBL document CHEMBL1828588, “Arylamides hybrids of two high-affinity σ2 receptor ligands as tools for the development of PET radiotracers” (Eur J Med Chem, 2011)

How the values were obtained:
[1] = Displacement of [3H]-DTG from sigma 2 receptor in rat liver membrane after 30 mins by radioligand binding assay; type: cell membranes
Summary of the method: (§1)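 […] (30 Ci/mmol) radioligand binding per Matsumoto et al. IC50 taken from six to nine drug concentrations, in two or three experiments with duplicate samples. Ki obtained by non-linear curve fitting. Tested as hydrochloride salts.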

[2] = target: Sigma non-opioid intracellular receptor 1 (Cavia porcellus, UniProt Q60492); assay: Displacement of [3H]-pentazocine from sigma 1 receptor in guinea pig brain after 30 mins by radioligand binding assay
[3] = Inhibition of P-gp in dog MDCK-MDR1 cells by calcein-AM assay; type: cell-based, Canis lupus familiaris
Summary of the method: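 MDCK-MDR1 cells overexpressing P-gp, grown in DMEM high glucose with 10% FBS and 2 mM glutamine at 37 °C under 5% CO2. Seeded at 50,000 cells/well and left overnight to confluence. Compound added for 30 min at 37 °C, then calcein-AM (final 2.5 µM in PBS) for 30 min. Wells washed with ice-cold PBS. Fluorescence read at 485/535 nm. EC50 from % increase over untreated basal versus log dose.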

[4] = Selectivity ratio of Ki for sigma 1 receptor in guinea pig brain to Ki for sigma 2 receptor in rat liver membrane; type: cell membranes
[5] = Lipophilicity, log D of the compound at pH 7.4; type: physicochemical; details: buffer
Summary of the method: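 LogD calculated for compounds at pH 7.4.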

Rattus norvegicus = species: Rattus norvegicus; assay: Displacement of [3H]-DTG from sigma 2 receptor in rat liver membrane at […] after 30 mins by radioligand binding assay; type: cell membranes; summary of the method: as §1

Sequence of Sigma non-opioid intracellular receptor 1 (Q60492 whole entry): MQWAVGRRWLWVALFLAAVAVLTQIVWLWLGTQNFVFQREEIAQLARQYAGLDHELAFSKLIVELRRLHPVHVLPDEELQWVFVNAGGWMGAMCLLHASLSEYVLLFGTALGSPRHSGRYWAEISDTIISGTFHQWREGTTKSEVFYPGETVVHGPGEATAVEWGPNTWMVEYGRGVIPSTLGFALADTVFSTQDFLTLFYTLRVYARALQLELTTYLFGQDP

Work on `COc1ccc(C)cc1C(=O)NCCCN1CCN(C2CCCCC2)CC1` yielded a Ki [1] of 26.1 nM, a Ki [2] of 45.5 nM and an EC50 [3] of 8600 nM. The Ratio Ki [4] was 1.7 and the logD [5] was 1.94.

Molecule `COc1cc2c(cc1OC)CN(CCCNC(=O)c1cc(Br)cc(OC)c1OC)CC2` has a Ki [1] of 12.9 nM, a Ki [2] of 4400 nM and an EC50 [3] of 2500 nM. The Ratio Ki [4] was 341 and the logD [5] was 3.22.

With `COc1cc(Br)c(C(=O)NCCCN2CCN(C3CCCCC3)CC2)cc1OC` the Ki [1] was 467 nM, the Ki [2] was 268 nM and the EC50 [3] was 45000 nM. It also gave a Ratio Ki [4] of 0.6 and a logD [5] of 2.11.

Molecule `COc1cc2c(cc1OC)CN(CCCC1CCCc3c(OC)cccc31)CC2` (stereo not drawn) has a Ki [2] of 151 nM, an EC50 [3] of 1100 nM and an Activity (Rattus norvegicus) of 96%. The logD [5] was 4.33.

For `COc1cc(Br)cc(C(=O)NCCCN2CCN(C3CCCCC3)CC2)c1OC`, the Ki [1] was 21.2 nM, the Ki [2] was 25.8 nM and the EC50 [3] was 2700 nM. It also gave a Ratio Ki [4] of 1.2 and a logD [5] of 2.43.

In the case of `COc1cccc2c1CCCC2CCCN1CCN(C2CCCCC2)CC1` (stereo not drawn), the Ki [1] is reported as 0.68 nM, the EC50 [3] is reported as 3000 nM and the logD [5] is reported as 3.75.

For `Cc1ccccc1NC(=N)Nc1ccccc1C` [DITOLYLGUANIDINE], the Ki [1] was 26.3 nM.

In the case of `O=C1c2ccccc2CCN1CCCN1CCN(C2CCCCC2)CC1`, the Ki [1] is reported as 26.6 nM, the Ki [2] is reported as 24.7 nM and the EC50 [3] is reported as 20000 nM. It also gave a Ratio Ki [4] of 1 and a logD [5] of 1.49.

In the case of `COc1cc2c(cc1OC)CN(CCCN1CCc3ccccc3C1=O)CC2`, the Ki [1] is reported as 4.84 nM, the Ki [2] is reported as 709 nM and the EC50 [3] is reported as 12000 nM. For the same molecule, the Ratio Ki [4] was 147 and the logD [5] was 2.25.

`COc1cc(Br)c(C(=O)NCCCN2CCc3cc(OC)c(OC)cc3C2)cc1OC` gave a Ki [1] of 50.9 nM, a Ki [2] of 2570 nM and an EC50 [3] of 45000 nM. The Ratio Ki [4] was 50 and the logD [5] was 2.89.

With `COc1cccc2c1CCCC2C(=O)NCCCN1CCN(C2CCCCC2)CC1` (stereo not drawn) the Ki [1] was 16.5 nM, the Ki [2] was 35.1 nM and the EC50 [3] was 8600 nM. The Ratio Ki [4] was 2 and the logD [5] was 2.46.

Work on `COc1cc2c(cc1OC)CN(CCCNC(=O)C1CCCc3c(OC)cccc31)CC2` (stereo not drawn) yielded a Ki [1] of 21.1 nM, a Ki [2] of 146 nM and an EC50 [3] of 2700 nM. For the same molecule, the Ratio Ki [4] was 7 and the logD [5] was 3.21.

`COc1cc2c(cc1OC)CN(CCCNC(=O)c1cc(C)ccc1OC)CC2` gave a Ki [1] of 2.63 nM, a Ki [2] of 534 nM and an EC50 [3] of 5300 nM. It also gave a Ratio Ki [4] of 203 and a logD [5] of 2.7.

For `COc1cc2c(cc1OC)CN(CCCCNC(=O)c1cc(C)ccc1OC)CC2`, the Ki [1] was 8.68 nM, the Ki [2] was 2150 nM and the EC50 [3] was 1600 nM. For the same molecule, the Ratio Ki [4] was 247 and the logD [5] was 2.83.
